ChEMBL document CHEMBL1121523, “Aminoglycoside antibiotics. 3. Epimino derivatives of neamine, ribostamycin, and kanamycin B” (1980)
≈ marks a conversion by molar mass, not a printed value.

Key:
Format in all cases: functional
Providencia rettgeri [1] = experiment: Minimum inhibitory concentration was measured against Proteus rettgeri A 21615
Pseudomonas aeruginosa [2] = experiment: Minimum inhibitory concentration was measured against Pseudomonas aeruginosa A 20357, in combination with Kanamycin A at specified concentration.
Method in brief: (§1)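 The value is the minimum inhibitory concentration of kanamycin A, in µg/mL, against the listed strain. Strains are designated by their inactivating enzyme, e.g. aminoglycoside 3'-phosphotransferase II producers.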

Escherichia coli [3] = experiment: Minimum inhibitory concentration was measured against Escherichia coli A 20665
Escherichia coli [4] = experiment: Minimum inhibitory concentration was measured against Escherichia coli A 20507, in combination with Kanamycin A at 8 ug/mL concentration; method in brief: as §1
Escherichia coli [5] = experiment: Minimum inhibitory concentration was measured against Escherichia coli A 20507, in combination with Kanamycin A at specified concentration; method in brief: as §1
Escherichia coli [6] = experiment: Minimum inhibitory concentration was measured against Escherichia coli A 9632, in combination with Kanamycin A at 8 ug/mL concentration; method in brief: as §1
Pseudomonas aeruginosa [7] = experiment: Minimum inhibitory concentration was measured against Pseudomonas aeruginosa A 20653
Pseudomonas aeruginosa [8] = experiment: Minimum inhibitory concentration was measured against Pseudomonas aeruginosa A 20357
Escherichia coli [9] = experiment: Minimum inhibitory concentration was measured against Escherichia coli A 20507
Escherichia coli [10] = experiment: Minimum inhibitory concentration was measured against Escherichia coli A 9632, in combination with Kanamycin A at specified concentration; method in brief: as §1
Escherichia coli [11] = experiment: Minimum inhibitory concentration was measured against Escherichia coli A 9632
Pseudomonas aeruginosa [12] = experiment: Minimum inhibitory concentration was measured against Pseudomonas aeruginosa A 20653, in combination with Kanamycin A at 8 ug/mL concentration; method in brief: as §1
Providencia rettgeri [13] = experiment: Minimum inhibitory concentration was measured against Proteus rettgeri A 21615, in combination with Kanamycin A at 8 ug/mL concentration; method in brief: as §1
Pseudomonas aeruginosa [14] = experiment: Minimum inhibitory concentration was measured against Pseudomonas aeruginosa A 20653 in combination with Kanamycin A at specified concentration.; method in brief: as §1
Pseudomonas aeruginosa [15] = experiment: Minimum inhibitory concentration was measured against Pseudomonas aeruginosa A 20357, in combination with Kanamycin A at 8 ug/mL concentration; method in brief: as §1
Providencia rettgeri [16] = experiment: Minimum inhibitory concentration was measured against Proteus rettgeri A 9637, in combination with Kanamycin A at specified concentration.; method in brief: as §1
Escherichia coli [17] = experiment: Minimum inhibitory concentration was measured against Escherichia coli A 20665, in combination with Kanamycin A at specified concentration; method in brief: as §1
Providencia rettgeri [18] = experiment: Minimum inhibitory concentration was measured against Proteus rettgeri A 21615, in combination with Kanamycin A at specified concentration.; method in brief: as §1
Escherichia coli [19] = experiment: Minimum inhibitory concentration was measured against Escherichia coli A 20665, in combination with Kanamycin A at 8 ug/mL concentration; method in brief: as §1
Providencia rettgeri [20] = experiment: Minimum inhibitory concentration was measured against Proteus rettgeri A 9637
Providencia rettgeri [21] = experiment: Minimum inhibitory concentration was measured against Proteus rettgeri A 9637, in combination with Kanamycin A at 8 ug/mL concentration; method in brief: as §1
Providencia rettgeri [22] = experiment: Minimum inhibitory concentration was measured against Proteus rettgeri A 9637, in combination with Kanamycin A at 32 ug/mL concentration
Method in brief: (§2)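 Kanamycin A was serially diluted in Mueller-Hinton broth with each epimino derivative held at a fixed 32 µg/mL (8 µg/mL also run). The value is the minimum inhibitory concentration of kanamycin A in the combination against Bristol-numbered strains, read for lowering of kanamycin A MIC in resistant strains.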

Pseudomonas aeruginosa [23] = experiment: Minimum inhibitory concentration was measured against Pseudomonas aeruginosa A 20653 in combination with Kanamycin A at 32 ug/mL concentration; method in brief: as §2
Pseudomonas aeruginosa [24] = experiment: Minimum inhibitory concentration was measured against Pseudomonas aeruginosa A 20357, in combination with Kanamycin A at 32 ug/mL concentration; method in brief: as §2
Providencia rettgeri [25] = experiment: Minimum inhibitory concentration was measured against Proteus rettgeri A 21615, in combination with Kanamycin A at 32 ug/mL concentration; method in brief: as §2
Escherichia coli [26] = experiment: Minimum inhibitory concentration was measured against Escherichia coli A 20507, in combination with Kanamycin A at 32 ug/mL concentration; method in brief: as §2
Escherichia coli [27] = experiment: Minimum inhibitory concentration was measured against Escherichia coli A 20665, in combination with Kanamycin A at 32 ug/mL concentration; method in brief: as §2

For `NCC1OC(OC2C(N)CC(N)C(OC3OC(CO)C(O)C4NC34)C2O)C(N)C(O)C1O` (stereo unspecified), the MIC (Providencia rettgeri [1]) was > 125 µg/mL, the MIC (Pseudomonas aeruginosa [2]) was 4 µg/mL and the MIC (Escherichia coli [3]) was > 125 µg/mL. For the same compound, the MIC (Escherichia coli [4]) was 125 µg/mL, the MIC (Escherichia coli [5]) was 125 µg/mL and the MIC (Escherichia coli [6]) was 1 µg/mL. The MIC (Pseudomonas aeruginosa [7]) was > 125 µg/mL, the MIC (Pseudomonas aeruginosa [8]) was > 125 µg/mL and the MIC (Escherichia coli [9]) was > 125 µg/mL. The MIC (Escherichia coli [10]) was 1 µg/mL, the MIC (Escherichia coli [11]) was 63 µg/mL (≈ 135 µM) and the MIC (Pseudomonas aeruginosa [12]) was > 125 µg/mL. For the same compound, the MIC (Providencia rettgeri [13]) was 63 µg/mL, the MIC (Pseudomonas aeruginosa [14]) was > 125 µg/mL and the MIC (Pseudomonas aeruginosa [15]) was 4 µg/mL. For the same compound, the MIC (Providencia rettgeri [16]) was 0.5 µg/mL, the MIC (Escherichia coli [17]) was > 125 µg/mL and the MIC (Providencia rettgeri [18]) was 63 µg/mL. The MIC (Escherichia coli [19]) was > 125 µg/mL, the MIC (Providencia rettgeri [20]) was > 125 µg/mL and the MIC (Providencia rettgeri [21]) was 0.5 µg/mL.

`NCC1OC(OC2C(N)CC(N)C(O)C2O)C2NC2C1O` (stereo unspecified) was tested, and the MIC (Escherichia coli [4]) was 63 µg/mL, the MIC (Escherichia coli [5]) was 32 µg/mL and the MIC (Escherichia coli [9]) was > 125 µg/mL.

For `NCC1OC(OC2C(NC(=O)OCc3ccccc3)CC(N)C(O)C2O)C(N)C(O)C1O` (stereo unspecified), the MIC (Providencia rettgeri [22]) was 1 µg/mL, the MIC (Pseudomonas aeruginosa [23]) was > 125 µg/mL and the MIC (Providencia rettgeri [1]) was > 125 µg/mL. The MIC (Escherichia coli [3]) was > 125 µg/mL, the MIC (Escherichia coli [4]) was 125 µg/mL and the MIC (Escherichia coli [6]) was 2 µg/mL. The MIC (Pseudomonas aeruginosa [7]) was > 125 µg/mL, the MIC (Pseudomonas aeruginosa [24]) was 4 µg/mL and the MIC (Pseudomonas aeruginosa [8]) was > 125 µg/mL. The MIC (Providencia rettgeri [25]) was 125 µg/mL, the MIC (Escherichia coli [9]) was > 125 µg/mL and the MIC (Escherichia coli [26]) was 125 µg/mL. The MIC (Escherichia coli [27]) was > 125 µg/mL, the MIC (Escherichia coli [11]) was > 125 µg/mL and the MIC (Pseudomonas aeruginosa [12]) was > 125 µg/mL. The MIC (Providencia rettgeri [13]) was 125 µg/mL, the MIC (Pseudomonas aeruginosa [15]) was 4 µg/mL and the MIC (Escherichia coli [19]) was > 125 µg/mL. For the same compound, the MIC (Providencia rettgeri [20]) was > 125 µg/mL and the MIC (Providencia rettgeri [21]) was 1 µg/mL.

With `NCC1OC(OC2C(NC(=O)OCc3ccccc3)CC(N)C(O)C2O)C2NC2C1O` (stereo unspecified) the MIC (Providencia rettgeri [1]) was > 125 µg/mL, the MIC (Escherichia coli [3]) was 125 µg/mL (≈ 285 µM) and the MIC (Escherichia coli [4]) was > 125 µg/mL. The MIC (Escherichia coli [5]) was 63 µg/mL, the MIC (Pseudomonas aeruginosa [7]) was > 125 µg/mL and the MIC (Pseudomonas aeruginosa [8]) was > 125 µg/mL. For the same compound, the MIC (Escherichia coli [9]) was > 125 µg/mL, the MIC (Escherichia coli [11]) was 125 µg/mL (≈ 285 µM) and the MIC (Pseudomonas aeruginosa [12]) was > 125 µg/mL. For the same compound, the MIC (Providencia rettgeri [13]) was > 125 µg/mL, the MIC (Pseudomonas aeruginosa [14]) was > 125 µg/mL and the MIC (Escherichia coli [17]) was > 125 µg/mL. For the same compound, the MIC (Providencia rettgeri [18]) was 63 µg/mL, the MIC (Escherichia coli [19]) was > 125 µg/mL and the MIC (Providencia rettgeri [20]) was > 125 µg/mL.

In the case of `NCC1OC(OC2C(N)CC(N)C(OC3OC(CO)C(O)C(N)C3O)C2O)C2NC2C1O` (stereo unspecified), the MIC (Providencia rettgeri [1]) is reported as > 125 µg/mL, the MIC (Pseudomonas aeruginosa [2]) is reported as 4 µg/mL and the MIC (Escherichia coli [3]) is reported as 125 µg/mL (≈ 269 µM). It also gave an MIC (Escherichia coli [4]) of 125 µg/mL, an MIC (Escherichia coli [5]) of 125 µg/mL and an MIC (Escherichia coli [6]) of 0.25 µg/mL. For the same compound, the MIC (Pseudomonas aeruginosa [7]) was 125 µg/mL (≈ 269 µM), the MIC (Pseudomonas aeruginosa [8]) was 125 µg/mL (≈ 269 µM) and the MIC (Escherichia coli [9]) was 125 µg/mL (≈ 269 µM). For the same compound, the MIC (Escherichia coli [11]) was 8 µg/mL (≈ 17.2 µM), the MIC (Pseudomonas aeruginosa [12]) was > 125 µg/mL and the MIC (Providencia rettgeri [13]) was 125 µg/mL. For the same compound, the MIC (Pseudomonas aeruginosa [14]) was > 125 µg/mL, the MIC (Pseudomonas aeruginosa [15]) was 4 µg/mL and the MIC (Providencia rettgeri [16]) was 0.5 µg/mL. For the same compound, the MIC (Escherichia coli [17]) was > 125 µg/mL, the MIC (Providencia rettgeri [18]) was 125 µg/mL and the MIC (Escherichia coli [19]) was > 125 µg/mL. For the same compound, the MIC (Providencia rettgeri [20]) was 16 µg/mL (≈ 34.4 µM) and the MIC (Providencia rettgeri [21]) was 0.5 µg/mL.

In the case of `NCC1OC(OC2C(NC(=O)OCc3ccccc3)CC(N)C(O)C2OC2O[C@H](CO)[C@@H](O)[C@H]2O)C2NC2C1O` (stereo partly specified), the MIC (Providencia rettgeri [1]) is reported as > 125 µg/mL, the MIC (Pseudomonas aeruginosa [2]) is reported as 4 µg/mL and the MIC (Escherichia coli [3]) is reported as > 125 µg/mL. For the same compound, the MIC (Escherichia coli [4]) was 125 µg/mL, the MIC (Escherichia coli [5]) was 63 µg/mL and the MIC (Escherichia coli [6]) was 1 µg/mL. The MIC (Pseudomonas aeruginosa [7]) was > 125 µg/mL, the MIC (Pseudomonas aeruginosa [8]) was > 125 µg/mL and the MIC (Escherichia coli [9]) was > 125 µg/mL. For the same compound, the MIC (Escherichia coli [10]) was 1 µg/mL, the MIC (Escherichia coli [11]) was > 125 µg/mL and the MIC (Pseudomonas aeruginosa [12]) was > 125 µg/mL. The MIC (Providencia rettgeri [13]) was 125 µg/mL, the MIC (Pseudomonas aeruginosa [14]) was > 125 µg/mL and the MIC (Pseudomonas aeruginosa [15]) was 4 µg/mL. The MIC (Providencia rettgeri [16]) was 0.5 µg/mL, the MIC (Escherichia coli [17]) was > 125 µg/mL and the MIC (Providencia rettgeri [18]) was 125 µg/mL. The MIC (Escherichia coli [19]) was > 125 µg/mL, the MIC (Providencia rettgeri [20]) was > 125 µg/mL and the MIC (Providencia rettgeri [21]) was 0.5 µg/mL.

For `NC[C@H]1O[C@H](O[C@H]2[C@H](O)[C@@H](O[C@H]3O[C@H](CO)[C@@H](O)[C@H](N)[C@H]3O)[C@H](N)C[C@@H]2N)[C@H](O)[C@@H](O)[C@@H]1O` [KANAMYCIN], the MIC (Providencia rettgeri [1]) was 125 µg/mL (≈ 258 µM), the MIC (Escherichia coli [3]) was > 125 µg/mL and the MIC (Pseudomonas aeruginosa [7]) was > 125 µg/mL. The MIC (Escherichia coli [9]) was > 125 µg/mL, the MIC (Escherichia coli [11]) was 2 µg/mL (≈ 4.13 µM) and the MIC (Providencia rettgeri [20]) was ≤ 0.25 µg/mL.
